From ChEMBL document CHEMBL1138316, “Design, synthesis, and melatoninergic activity of new azido- and isothiocyanato-substituted indoles” (J Med Chem, 2007)
Active and inactive are the calls of the source. The rule behind the calls is not given here.

What was measured:
Format in all cases: functional
[1] = Antagonist activity at melatonin receptor in Xenopus laevis melanophores assessed as reduction of melatonin-induced pigment aggregation
Outline: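 Antagonism of the melatonin response in Xenopus laevis melanophores was reported as pIC50. Values are the mean ± SEM of triplicate experiments.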

[2] = species: Xenopus laevis; assay: Agonist activity at melatonin receptor in Xenopus laevis melanophores assessed as effect on pigment granule distribution at 100 uM
Outline: (§1)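 Agonist response in Xenopus laevis melanophores was tested up to a highest concentration of 100 µM and reported as pEC50. Values are the mean ± SEM of triplicate experiments.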

[3] = species: Xenopus laevis; assay: Agonist activity at melatonin receptor in Xenopus laevis melanophores assessed as effect on pigment granule distribution at 100 uM relative to melatonin
Outline: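 In Xenopus laevis melanophores, maximal agonist action at 100 µM was expressed as a percentage of the response to 1 nM melatonin. Data come from triplicate experiments.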

[4] = Agonist activity at melatonin receptor in Xenopus laevis melanophores assessed as effect on pigment granule distribution; outline: as §1

For `CC(=O)NCCc1c(Cc2ccccc2)[nH]c2ccccc12` [LUZINDOLE], the “Log IC50” value [1] was -5.61 and the Activity [2] was “inactive”.

For `COc1ccc2[nH]cc(CCN=[N+]=[N-])c2c1`, the “Log IC50” value [1] was -5.09 and the Activity [2] was “inactive”.

For `COc1ccc2[nH]cc(CCN=C=S)c2c1`, the “Log IC50” value [1] was -5.47 and the Activity [2] was “inactive”.

With `COc1ccc2[nH]c(CCCN=C=S)cc2c1` the Activity [3] was 41% and the “Log IC50” value [1] was -4.47.

In the case of `COc1ccc2[nH]c(CCCN=[N+]=[N-])cc2c1`, the “Log IC50” value [1] is reported as -4.15 and the Activity [2] is reported as “inactive”.

In the case of `COc1ccc2c(ccn2CCCN=C=S)c1`, the “Log IC50” value [1] is reported as -4.91 and the Activity [2] is reported as “inactive”.

In the case of `COc1ccc2[nH]cc(CCCN=[N+]=[N-])c2c1`, the “Log IC50” value [1] is reported as -5.03 and the Activity [2] is reported as “inactive”.

With `S=C=NCCCc1c[nH]c2ccccc12` the Activity [3] was 31% and the “Log IC50” value [1] was -3.92.

For `[N-]=[N+]=NCCCc1cc2ccccc2[nH]1`, the “Log IC50” value [1] was -4.72 and the Activity [2] was “inactive”.

In the case of `S=C=NCCCc1cc2ccccc2[nH]1`, the Activity [3] is reported as 38% and the “Log IC50” value [1] is reported as -4.35.

For `COc1ccc2c(ccn2CCCN=[N+]=[N-])c1`, the “Log IC50” value [1] was -4.81 and the Activity [2] was “inactive”.

With `COc1ccc2[nH]cc(CCNC(C)=O)c2c1` [MELATONIN] the “Log EC50” value [4] was -10.07.

With `COc1ccc2[nH]cc(CCCN=C=S)c2c1` the “Log IC50” value [1] was -4.49 and the Activity [2] was “inactive”.

In the case of `S=C=NCCCn1ccc2ccccc21`, the Activity [3] is reported as 28% and the “Log IC50” value [1] is reported as -4.04.

In the case of `[N-]=[N+]=NCCCc1c[nH]c2ccccc12`, the “Log IC50” value [1] is reported as -4.79 and the Activity [2] is reported as “inactive”.

In the case of `[N-]=[N+]=NCCCn1ccc2ccccc21`, the “Log IC50” value [1] is reported as -4.82 and the Activity [2] is reported as “inactive”.
